The sample as a whole holds a higher share of hits than the screen did.
XBP1 UPR activ = activators of adaptive XBP1 UPR arm, primary screen, cell-based, CHO-XBP1 luciferase reporter, luminescence, uHTS; IRE1-XBP1 UPR activation; percent of tunicamycin response, DMSO as zero; hit rate 0.33% among 330,000; activation, % at 20 µM;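 active means versus positive control, 20 µM dose yields 30% or more activation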
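Test system: CHO-XBP1 luciferase reporter cells | Buffer or medium: Serum-containing F12 medium, 10% FBS | Schedule: 6 h compound exposure at 37 °C, 5% CO2 | Detection: Steady-Glo luciferase glow luminescence, 10 min after reagent addition | Read-out basis: Activation, % of tunicamycin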
TLR4-MyD88 BLA = inhibitors of TLR4-MyD88 association in cells, primary screen, cell-based, HeLa CL3-4, BLA complementation, FRET ratio; HeLa CL3-4 TLR4/MyD88 BLA complementation; hit rate 0.18% among 200,000; AID 861, 2007; inhibition, % at 8.4 µM; in the data active means inhibition above about 25%
TLR9-MyD88 block = inhibitors of TLR9-MyD88 association in cells, primary screen, cell-based, CHO, BLA complementation, fluorescence. Toll-like receptor 9 (Homo sapiens) + Myeloid differentiation primary response protein …. CCF4 FRET ratio. inhibition, % at 4.98 µM. hit rate 0.21% among 340,000. AID 504734, 2011;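 active means inhibition above the mean over all tested compounds plus 3 SD, cut at about 21% in these data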
CHOP UPR activ = activators of apoptotic CHOP UPR arm, primary screen, cell-based, CHO-CHOP luciferase reporter, luminescence, uHTS. AID 449763, 2010. UPR activation; percent of tunicamycin response over DMSO baseline. hit rate 0.34% among 330,000. activation, % at 10 µM;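 active means at 10 µM dose, activation of 40% or more, normalized to positive control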
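Material: CHO-CHOP cells, stable luciferase reporter of PERK-eIF2a-CHOP signalling; quantity: 500 reporter cells seeded per well; buffer or medium: F12 medium containing 10% fetal bovine serum; compound: one dose, 10 µM in 0.5% DMSO; incubation: 6 h compound treatment, 37 °C; measured by: Steady-Glo luciferase luminescence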
NOD2 RIPK2 PPI = NOD2-RIPK2 binding disruptors in cells, primary screen, fluorescence, CHO cells, BLA complementation. CCF4 ratio. hit rate 0.38% among 360,000. Receptor-interacting serine/threonine-protein kinase 2 (Homo sapiens), O43353. inhibition, % at 4.98 µM; in the data active means inhibition above about 21%
Target sequence (O43353 whole entry, looked up): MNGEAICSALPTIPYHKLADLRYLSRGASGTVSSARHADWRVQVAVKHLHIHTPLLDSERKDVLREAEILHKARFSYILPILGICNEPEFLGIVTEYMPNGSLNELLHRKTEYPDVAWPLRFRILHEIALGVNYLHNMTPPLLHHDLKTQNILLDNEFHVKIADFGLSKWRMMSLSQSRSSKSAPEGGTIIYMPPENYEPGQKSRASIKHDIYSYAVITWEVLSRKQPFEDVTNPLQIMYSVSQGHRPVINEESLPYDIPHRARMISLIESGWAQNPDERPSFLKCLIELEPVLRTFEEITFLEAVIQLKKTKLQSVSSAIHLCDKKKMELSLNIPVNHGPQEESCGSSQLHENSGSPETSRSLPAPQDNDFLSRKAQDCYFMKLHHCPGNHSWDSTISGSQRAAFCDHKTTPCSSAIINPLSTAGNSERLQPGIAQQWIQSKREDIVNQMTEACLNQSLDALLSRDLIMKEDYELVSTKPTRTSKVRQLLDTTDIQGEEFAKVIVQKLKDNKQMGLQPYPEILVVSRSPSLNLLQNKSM
CHOP inhibitor = inhibitors of CHOP promoter induction, primary screen, cell-based, unfolded protein response, luciferase reporter | CHO-K1 CHOP-promoter luciferase, tunicamycin-induced, 15-18 h | inhibition, % at 10 µM | hit rate 3.8% among 220,000 | AID 2732, 2010;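 active means compounds that reduced the stress-induced luciferase reporter signal by more than about 70% of percent inhibition, limit read from the data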
TLR4-MyD88 conf = TLR4-MyD88 association inhibitors, retest, confirmation, cell-based, HeLa CL3-4, BLA complementation, FRET ratio; shares compounds with TLR4-MyD88 BLA; CCF4 FRET ratio; inhibition, % at 8.4 µM; hit rate 50% among 350; AID 941, 2007;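 active means mean inhibition across three repeat runs above about 25% carried over from the earlier screen, limit read from the data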
BLA inhibitor ct = counter-screen for TLR4-MyD88 inhibitors: beta-lactamase reporter inhibitors; inhibition, % at 8.4 µM; AID 1237; shares compounds with TLR4-MyD88 BLA; hit rate 63% among 350; HeLa BLA reporter, CCF4 FRET ratio;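 active means mean inhibition over three repeats above about 26% taken from the earlier screen, limit read from the data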;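 further: HeLa cells stably expressing beta-lactamase reporter as counterscreen for TLR4-MyD88 inhibitors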
CHOP inh conf = retest of CHOP induction inhibitors, confirmation, cell-based; CHO-CHOP promoter luciferase reporter, tunicamycin-induced, luminescence; hit rate 45% among 2,100; inhibition, % at 10 µM; AID 504437, 2011; shares compounds with CHOP inhibitor;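 active means mean of three repeat readings of reporter signal inhibition above a set limit, cut at about 70% in these data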
TLR9-MyD88 conf = TLR9-MyD88 association inhibitors, retest, confirmation, cell-based, CHO, BLA complementation, fluorescence, triplicate; shares compounds with TLR9-MyD88 block; CCF4 FRET ratio; inhibition, % at 4.98 µM; hit rate 51% among 680; AID 540250, 2011;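 active means mean inhibition across three repeats above about 21% taken from the earlier screen, limit read from the data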;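 further: blue over green emission ratio reports constitutive TLR9 MyD88 association via BLA complementation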
BLA counter-1 = beta-lactamase reporter inhibitors in CHO cells, artefact control for TLR9-MyD88 binding inhibitor project, cell-based, fluorescence | shares compounds with TLR9-MyD88 block | CHO-BLA cells, CCF4 FRET ratio, BLA reporter | inhibition, % at 4.98 µM | hit rate 7% among 680;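 active means mean inhibition above a 50% cutoff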;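 further: counterscreen of TLR9-MyD88 hits on CMV-driven BLA in CHO-K1 cells; higher means less blue over green ratio so more BLA blockade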
TLR9 CHO tox = CHO cell viability loss – luminescence, single concentration, cytotoxicity control for TLR9-MyD88 binding inhibitor project | shares compounds with TLR9-MyD88 block | TLR9-MyD88 CHO cells cytotoxicity | inhibition, % at 4.98 µM | hit rate 39% among 680 | AID 588336, 2011; in the data active means inhibition above about 11%
NOD2 RIPK2 conf = NOD2-RIPK2 binding disruptors, retest, confirmation, fluorescence, CHO cells, BLA complementation, triplicate. shares compounds with NOD2 RIPK2 PPI. CCF4 FRET. inhibition, % at 4.98 µM. hit rate 70% among 1,200;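 active means mean inhibition across replicates above a set limit taken from the earlier primary screen, cut at about 21% in these data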
BLA counter-2 = counter-screen for NOD2-RIPK2 interaction inhibitors: BLA reporter; CHO BLA reporter, CCF4 FRET ratio, counterscreen; shares compounds with NOD2 RIPK2 PPI; inhibition, % at 4.98 µM; hit rate 57% among 1,200;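 active means mean inhibition above the low-control mean inhibition plus three low-control SD, cut at about 11% in these data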
Hits are given with their value; n = inactive; x = no result shown.

SMILES	XBP1 UPR activ	TLR4-MyD88 BLA	TLR9-MyD88 block	CHOP UPR activ	NOD2 RIPK2 PPI	CHOP inhibitor	TLR4-MyD88 conf	BLA inhibitor ct	CHOP inh conf	NOD2 RIPK2 conf	BLA counter-2	others
COC(=O)[C@@]12C[C@@H](CC(=O)NCCC(C)C)C(=O)N(Cc3ccccc3)C1=CCC(C)(C)C2	x	x	x	x	n	x	x	x	x	x	x
COc1ccc(-c2cc(=O)oc3c(C)c(OC(C)C(=O)Nc4ccc(CN5CCOCC5)cc4)ccc23)cc1 (configuration not stated)	n	x	n	n	n	x	x	x	x	x	x
Cc1cc(NC(=O)c2c(F)cccc2F)n(-c2nc3ccccc3[nH]2)n1	n	n	n	n	n	99.6	x	x	n	x	x
O=c1c2ccccc2sn1-c1ccccc1	n	n	54	n	77	108	x	x	n	50	n
CCN1CCN(c2ccc(NC(=O)c3ccc([N+](=O)[O-])o3)cc2Cl)CC1	x	29.9	n	x	31.0	n	n	n	x	25.5	15.9
CCOc1ccc(Oc2nc(N(CC)CC)nc(N3CCOCC3)n2)nn1	n	n	n	n	n	n	x	x	x	x	x
O=C1C(Cl)=C(NCCCO)C(=O)c2ccccc21	n	n	n	n	n	n	x	x	x	x	x
CCN1C(=O)[C@@H]2Cc3c([nH]c4ccccc34)C(c3cc(OC)c(OC)c(OC)c3)N2C1=S (some centres not stated)	n	x	n	n	n	x	x	x	x	x	x
Cc1cc(Cl)n2c(nc3cc(F)c(F)cc32)c1C#N	x	75.4	70.9	x	63.3	105.3	71.7	86.3	123.6	89.5	82.2	TLR9-MyD88 conf=66.3;BLA counter-1=54.2;TLR9 CHO tox=100.9
Cc1ccc(NC(=O)c2cc(N3C(=O)C=CC3=O)ccc2N2CCOCC2)cc1Cl	x	n	32	x	n	100	x	x	n	x	x	TLR9-MyD88 conf=55;BLA counter-1=n;TLR9 CHO tox=97
CCn1c2ccccc2c2nc3ccccc3nc21	n	n	n	n	n	n	x	x	x	x	x
Cc1ccc(-c2cc(-c3ccccc3)c3c(N)c(S(C)(=O)=O)sc3n2)cc1	n	28.0	45.9	n	35.3	n	30.6	50.4	x	62.0	70.8
CCC(=O)c1ccc(/C=C/c2nc3ccccc3n2C)o1	n	50.1	42.9	n	57.6	n	46.7	65.0	x	62.9	64.5	TLR9-MyD88 conf=30.9;BLA counter-1=n;TLR9 CHO tox=n
COc1cc(/C=N/NS(=O)(=O)c2ccc3ccccc3c2)ccc1OCc1ccc(C(=O)O)cc1	n	x	n	n	n	n	x	x	x	x	x
Cc1ccn2c(CC(C)(C)C)c(-c3ccc(F)cc3)nc2c1	x	x	n	x	n	x	x	x	x	x	x
CCCCN(C(=O)c1ccccc1Br)C(c1ccc(OC)cc1)c1nc2ccccc2[nH]1 (configuration not stated)	x	x	x	x	n	x	x	x	x	x	x
CC(=O)c1sc2nc(-c3ccc(C)cc3)c3c(c2c1N)CCCC3	n	25.6	51.1	n	35.6	n	31.7	61.0	x	56.5	67.8	TLR9-MyD88 conf=41.3;BLA counter-1=n;TLR9 CHO tox=n
COc1ccc(CCNC(=O)COc2ncnc3ccccc23)cc1	n	n	n	n	n	n	x	x	x	x	x
CCCNC(=O)COC(=O)c1ccccc1C(=O)c1ccc(Cl)c([N+](=O)[O-])c1	n	26.0	n	n	38.3	102.3	n	n	n	62.0	11.2
O=C(OCc1cnc(Cl)s1)c1ccccc1Cl	n	n	n	n	n	n	x	x	x	x	x
COc1cc(/C=N/O)ccc1OCc1ccc(Cl)cc1	n	n	x	n	x	n	x	x	x	x	x
Nc1ccc(/C=C/C(=O)c2cccs2)cc1	n	25.2	22.6	n	30.0	n	n	36.6	x	40.1	34.3	TLR9-MyD88 conf=n;BLA counter-1=n;TLR9 CHO tox=n
O=C(OCn1ncc(Cl)c(Cl)c1=O)c1cccc(C(F)(F)F)c1	n	n	30	n	48	107	x	x	120	x	x	TLR9-MyD88 conf=24;BLA counter-1=n;TLR9 CHO tox=97
CCn1c(N)c(C(=O)COC(=O)CCc2nc3ccccc3c(=O)[nH]2)c(=O)[nH]c1=O	n	x	n	n	n	x	x	x	x	x	x
N#Cc1c(NCCN)nc(-c2ccco2)c2c1CCCC2	n	n	n	n	n	105	x	x	n	x	x
SMILES	XBP1 UPR activ	TLR4-MyD88 BLA	TLR9-MyD88 block	CHOP UPR activ	NOD2 RIPK2 PPI	CHOP inhibitor	TLR4-MyD88 conf	BLA inhibitor ct	CHOP inh conf	NOD2 RIPK2 conf	BLA counter-2	others
O=C1c2cccc3c([N+](=O)[O-])ccc(c23)C(=O)N1c1ccccn1	n	91.5	81.4	n	89.8	100.7	90.7	114.5	83.9	92.7	86.7	TLR9-MyD88 conf=64.9;BLA counter-1=85.3;TLR9 CHO tox=99.0
CCN(CC)c1ccc(/C=C/C(=O)c2ccc(Br)cc2)cc1	x	54.6	34.5	x	58.8	n	52.5	73.5	x	77.6	79.0	TLR9-MyD88 conf=39.2;BLA counter-1=n;TLR9 CHO tox=n
C/C(=N\Nc1ccc([N+](=O)[O-])cc1)c1ccc(O)cc1	n	38.4	x	n	29.4	n	n	44.1	x	42.4	47.8
Cc1cc(C)c2c(=O)n(CC(=O)Nc3ccc(Cl)cc3)sc2n1	n	x	n	n	31	104	x	x	n	36	n
COc1ccc(-c2ccc(CN3C(C)C(=O)N(Cc4cn(CCC5OCCO5)nn4)CCS3(=O)=O)cc2)cc1 (configuration not stated)	x	x	n	x	n	x	x	x	x	x	x
COc1cc(CNCCc2ccc(S(N)(=O)=O)cc2)ccc1OCc1ccc(Cl)cc1	n	n	n	n	n	n	x	x	x	x	x

Screening data as filed in PubChem.
